{"data": "Published values of several laboratories", "target": "Serine/threonine-protein kinase 38 (STK38, Homo sapiens, UniProt Q15208)", "note": "Protocols differ between the studies behind these lines."}
{"SMILES": "O=C(Nc1c[nH]nc1C(=O)NC1CCNCC1)c1cc(F)cc(F)c1", "read-out": "binding", "method": "competition with immobilised ligand", "tested at": "1 µM", "remaining binding": "97%"}
{"SMILES": "CN(CCCC(F)(F)F)c1nccc(-c2cnn3ncccc23)n1", "read-out": "binding", "tested at": "1 µM", "remaining binding": "100%"}
{"SMILES": "CCOCCn1cc(C(=O)Nc2ccc(-n3nc(-c4cccnc4)cc3C(F)(F)F)cn2)ccc1=O", "read-out": "cell-free assay", "method": "competition with immobilised ligand", "tested at": "1 µM", "remaining binding": "91%"}
{"SMILES": "O=C(c1ccc(Nc2ncc(Cl)c(-c3ccc(Cl)s3)n2)cc1)N1CCC(N2CCCC2)CC1", "read-out": "binding", "method": "competition with immobilised ligand", "tested at": "1 µM", "remaining binding": "67%"}
{"SMILES": "C[C@@H]1CCN(c2nccc(-c3cnn4ncccc34)n2)C1", "read-out": "binding", "tested at": "1 µM", "remaining binding": "72%"}
{"SMILES": "c1cncc(-c2cccc(Nc3nccc(NC4CCCCC4)n3)c2)c1", "read-out": "binding", "method": "competition with immobilised ligand", "tested at": "10 µM", "remaining binding": "89%"}
{"SMILES": "CN(C)c1nccc(-c2cnc3ncccn23)n1", "read-out": "binding", "tested at": "1 µM", "remaining binding": "79%"}
{"SMILES": "CCS(=O)(=O)c1cc2cc(C[C@@](O)(CC(C)(C)c3ccc(F)cc3C(N)=O)C(F)(F)F)[nH]c2cn1", "read-out": "cell-free assay", "method": "competition with immobilised ligand", "tested at": "1 µM", "remaining binding": "76%"}
{"SMILES": "FC(F)(F)Oc1cccc(-c2cnc3ccc(-c4ccncc4)nn23)c1", "read-out": "cell-free assay", "method": "competition with immobilised ligand", "tested at": "5 µM", "remaining binding": "80%"}
{"SMILES": "O=C(NCc1ncc(C(F)(F)F)cc1Cl)c1ccc2c(c1)C1(CCS(=O)(=O)CC1)[C@H](C1CC1)N2S(=O)(=O)c1ccc(F)cc1", "read-out": "cell-free assay", "method": "competition with immobilised ligand", "tested at": "1 µM", "remaining binding": "92%"}
{"SMILES": "CNC(=O)[C@@H]1CC[C@@H](n2c(-c3ccc4cnccc4c3)nc3ccc(C(=O)NCc4cccc(C(N)=O)c4)cc32)C1", "read-out": "binding", "method": "competition with immobilised ligand", "tested at": "1 µM", "remaining binding": "62%"}
{"SMILES": "COc1ncc2cc3ccccc3nc2c1C#N", "read-out": "cell-free assay", "method": "competition with immobilised ligand", "tested at": "5 µM", "remaining binding": "94%"}
{"SMILES": "CN(C)c1nccc(-c2cnn3ncccc23)n1", "read-out": "binding", "tested at": "1 µM", "remaining binding": "74%"}
{"SMILES": "CCOC(=O)c1cc2cc(-c3cc(C(=O)NCc4ccc(C(=O)O)cc4)nn3C)ccc2[nH]1", "read-out": "cell-free assay", "method": "competition with immobilised ligand", "tested at": "0.1 µM", "remaining binding": "95%"}
{"SMILES": "O=C(NCCCN1CCOCC1)c1ccc(Nc2nccc(-c3cc4ccccc4s3)n2)cc1", "read-out": "binding", "method": "competition with immobilised ligand", "tested at": "1 µM", "remaining binding": "66%"}
{"SMILES": "COc1cnc(Nc2cccc(S(N)(=O)=O)c2)nc1N1CCN(c2ccccc2)C(=O)C1", "read-out": "binding", "method": "competition with immobilised ligand", "tested at": "1 µM", "remaining binding": "84%"}
{"SMILES": "CN(C)c1ncc(F)c(-c2cnn3ncccc23)n1", "read-out": "binding", "tested at": "1 µM", "remaining binding": "90%"}
{"SMILES": "COc1ccc2cc(OCC3(C(=O)O)CN(C(=O)c4ccc(F)cc4)C3)ccc2c1", "read-out": "cell-free assay", "method": "competition with immobilised ligand", "tested at": "1 µM", "remaining binding": "98%"}
{"SMILES": "O=C(c1ccc(Nc2ncc(Cl)c(-c3cc4ccccc4s3)n2)cc1)N1CCC(N2CCCC2)CC1", "read-out": "binding", "method": "competition with immobilised ligand", "tested at": "1 µM", "remaining binding": "78%"}
{"SMILES": "C[C@@]1(Cc2ccc(C#N)cc2)C(=O)N(c2cc(Cl)cc(Cl)c2)c2ncc(C(=O)NC3(c4nc(C5CCC5)no4)CC3)n21", "read-out": "cell-free assay", "method": "competition with immobilised ligand", "tested at": "1 µM", "remaining binding": "100%"}
{"SMILES": "N[C@@H]1CCN(c2nccc(-c3cnn4ncccc34)n2)C1", "read-out": "binding", "tested at": "1 µM", "remaining binding": "84%"}
